# Experimental data from PMC4955361 (Bioorganic & medicinal chemistry letters, 2016).
# What was measured:
# M1 [1] = target: T1, M1 (Homo sapiens, UniProt P11229); assay: Muscarinic receptor subtype selectivity, M1; assay type: cell-based; conditions: for selectivity versus M1: data not shown; for potency at M1 relative to M4: antagonist
# T1 sequence (P11229 1-460): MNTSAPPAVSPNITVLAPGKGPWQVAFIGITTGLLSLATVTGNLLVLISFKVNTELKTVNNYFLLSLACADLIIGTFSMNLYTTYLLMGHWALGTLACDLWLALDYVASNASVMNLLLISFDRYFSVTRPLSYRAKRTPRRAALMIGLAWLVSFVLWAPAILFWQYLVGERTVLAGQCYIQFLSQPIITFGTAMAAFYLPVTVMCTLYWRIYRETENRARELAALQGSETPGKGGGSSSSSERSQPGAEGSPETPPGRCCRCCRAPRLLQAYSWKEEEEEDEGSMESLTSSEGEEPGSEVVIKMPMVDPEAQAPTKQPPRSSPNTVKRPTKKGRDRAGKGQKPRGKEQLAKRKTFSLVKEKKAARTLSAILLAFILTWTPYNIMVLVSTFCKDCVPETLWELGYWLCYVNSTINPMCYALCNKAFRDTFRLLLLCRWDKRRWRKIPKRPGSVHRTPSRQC
# M5 [2] = target: T2, M5 (Homo sapiens, UniProt P08912); assay: Muscarinic receptor subtype selectivity, M5; assay type: cell-based; conditions: for selectivity versus M5: data not shown; for potency at M5 relative to M4: antagonist
# T2 sequence (P08912 1-532): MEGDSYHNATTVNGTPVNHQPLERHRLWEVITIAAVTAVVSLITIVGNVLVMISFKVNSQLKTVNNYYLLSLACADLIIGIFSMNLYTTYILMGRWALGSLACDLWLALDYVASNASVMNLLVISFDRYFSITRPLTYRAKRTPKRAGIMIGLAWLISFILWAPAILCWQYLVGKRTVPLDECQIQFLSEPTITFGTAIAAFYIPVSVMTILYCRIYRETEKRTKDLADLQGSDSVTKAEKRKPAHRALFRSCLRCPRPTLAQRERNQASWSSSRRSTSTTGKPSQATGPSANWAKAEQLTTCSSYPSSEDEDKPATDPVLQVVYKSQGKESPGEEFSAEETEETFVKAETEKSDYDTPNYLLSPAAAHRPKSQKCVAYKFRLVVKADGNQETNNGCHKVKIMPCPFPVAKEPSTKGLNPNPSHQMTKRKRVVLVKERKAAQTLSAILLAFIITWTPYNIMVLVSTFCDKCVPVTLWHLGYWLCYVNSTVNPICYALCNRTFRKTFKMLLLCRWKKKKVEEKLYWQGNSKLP
# [3] = Intrinsic clearance in rat hepatic microsomes; assay type: in vitro ADME; conditions: predicted hepatic clearance from in vitro intrinsic clearance
# [4] = Intrinsic clearance in human hepatic microsomes; assay type: in vitro ADME; conditions: predicted hepatic clearance from in vitro intrinsic clearance
# [5] = Metabolite identification; assay type: in vitro ADME; conditions: rat hepatic microsomes, NADPH-dependent
# [6] = Metabolite identification; assay type: in vitro ADME; conditions: human hepatic microsomes, NADPH-dependent
# rats = conditions: by potentiation of receptor activation by endogenous acetylcholine; cited from earlier work
# rodent = conditions: cited from earlier work
# human M4 = target: T3, human M4 (Homo sapiens, UniProt P08173); assay type: cell-based; conditions: read-out: % ACh Max ± SEM
# T3 sequence (P08173 1-479): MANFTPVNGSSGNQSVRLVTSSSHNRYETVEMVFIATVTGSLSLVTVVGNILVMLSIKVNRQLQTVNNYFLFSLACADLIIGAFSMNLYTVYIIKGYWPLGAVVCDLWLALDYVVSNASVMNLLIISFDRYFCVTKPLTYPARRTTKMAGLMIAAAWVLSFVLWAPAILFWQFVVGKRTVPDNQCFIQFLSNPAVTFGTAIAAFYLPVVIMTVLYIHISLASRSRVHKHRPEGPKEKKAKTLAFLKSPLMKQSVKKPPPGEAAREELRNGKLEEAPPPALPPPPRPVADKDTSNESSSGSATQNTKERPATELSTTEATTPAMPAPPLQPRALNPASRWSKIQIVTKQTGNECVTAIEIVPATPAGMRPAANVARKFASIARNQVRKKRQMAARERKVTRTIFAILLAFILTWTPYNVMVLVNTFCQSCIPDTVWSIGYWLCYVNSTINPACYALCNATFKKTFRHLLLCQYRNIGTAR
# Method in brief: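 Functional Ca2+ mobilization read-out in CHO cells co-expressing human M4 and the chimeric G protein Gqi5. Test compound is applied with a fixed ~EC20 concentration of acetylcholine. PAM potency is reported as EC50/pEC50 and efficacy as % of the acetylcholine maximum. Values are means of at least three independent determinations.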
# M1 [7] = target: T1, M1; assay: Built-in HTS counterscreen, human M1; assay type: cell-based
# M5 [8] = target: T2, M5; assay: Built-in HTS counterscreen, human M5; assay type: cell-based
# [9] = Rat brain:plasma distribution; assay type: in vivo; conditions: in words
# M2 = target: T4, M2 (Homo sapiens, UniProt P08172); assay: Muscarinic receptor subtype selectivity, M2; assay type: cell-based; conditions: antagonist
# T4 sequence (P08172 1-466): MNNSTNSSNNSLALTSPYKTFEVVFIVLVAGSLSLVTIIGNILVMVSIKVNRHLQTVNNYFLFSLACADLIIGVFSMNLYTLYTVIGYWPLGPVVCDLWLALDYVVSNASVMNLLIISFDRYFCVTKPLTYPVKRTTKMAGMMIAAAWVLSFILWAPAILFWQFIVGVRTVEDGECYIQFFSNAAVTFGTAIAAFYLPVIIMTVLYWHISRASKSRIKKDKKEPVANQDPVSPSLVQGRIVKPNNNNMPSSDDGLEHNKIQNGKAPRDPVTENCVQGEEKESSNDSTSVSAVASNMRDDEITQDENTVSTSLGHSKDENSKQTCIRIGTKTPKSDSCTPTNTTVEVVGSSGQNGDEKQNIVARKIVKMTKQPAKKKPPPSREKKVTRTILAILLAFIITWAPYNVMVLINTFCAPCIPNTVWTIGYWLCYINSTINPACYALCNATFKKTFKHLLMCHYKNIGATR
# M3 = M3 (Homo sapiens, UniProt P20309); assay: Muscarinic receptor subtype selectivity, M3; assay type: cell-based; conditions: antagonist
# CYP450 = CYP450 inhibition profile; assay type: in vitro ADME; conditions: in words
# Chain of M3 (P20309 whole entry): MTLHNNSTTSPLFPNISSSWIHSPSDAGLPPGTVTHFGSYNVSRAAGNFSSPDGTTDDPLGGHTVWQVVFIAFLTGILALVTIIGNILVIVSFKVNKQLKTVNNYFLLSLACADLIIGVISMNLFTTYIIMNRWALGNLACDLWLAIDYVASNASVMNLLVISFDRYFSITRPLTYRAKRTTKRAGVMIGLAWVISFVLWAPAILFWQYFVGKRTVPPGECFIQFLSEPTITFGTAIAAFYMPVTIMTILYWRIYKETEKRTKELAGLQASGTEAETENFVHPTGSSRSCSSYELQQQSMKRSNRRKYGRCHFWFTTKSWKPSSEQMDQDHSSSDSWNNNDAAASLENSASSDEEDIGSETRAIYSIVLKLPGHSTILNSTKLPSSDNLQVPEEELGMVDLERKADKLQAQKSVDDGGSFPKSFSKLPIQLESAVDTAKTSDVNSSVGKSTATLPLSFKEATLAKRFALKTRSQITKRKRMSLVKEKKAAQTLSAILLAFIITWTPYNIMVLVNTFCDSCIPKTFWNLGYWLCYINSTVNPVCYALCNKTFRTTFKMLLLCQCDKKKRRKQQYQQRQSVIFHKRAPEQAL
smiles,measurement,setting,value
Cc1sc2ncnc(N3CCC(C(=O)Nc4ccc(S(C)(=O)=O)cc4)CC3)c2c1C [10e],selectivity versus M1,M1 [1],retaining selectivity
same,selectivity versus M5,M5 [2],retaining selectivity
Cc1sc2ncnc(N3CCC(C(=O)Nc4ccc(F)cc4Cl)CC3)c2c1C [10g],selectivity versus M1,M1 [1],retaining selectivity
same,selectivity versus M5,M5 [2],retaining selectivity
Cc1sc2ncnc(N3CCC(C(=O)Nc4cc(Cl)ccc4Cl)CC3)c2c1C [10h],selectivity versus M1,M1 [1],retaining selectivity
same,selectivity versus M5,M5 [2],retaining selectivity
Cc1sc2ncnc(N3CCC(C(=O)N4CCCC4)CC3)c2c1C [11a],"predicted CLhep, rat",[3],67 mL/min/kg
same,"predicted CLhep, human",[4],16 mL/min/kg
Cc1sc2ncnc(N3CCC(C(=O)N4CC[C@H](F)C4)CC3)c2c1C [11b],"predicted CLhep, rat",[3],68 mL/min/kg
same,"predicted CLhep, human",[4],14 mL/min/kg
Cc1ccc(OC2CCN(c3ncnc4sc(C)c(C)c34)CC2)cn1 [14b],"predicted CLhep, rat",[3],68 mL/min/kg
same,"predicted CLhep, human",[4],20 mL/min/kg
same,major pathway of metabolism in rat,[5],"hydroxylation of the 5,6-dimethyl moiety"
same,major metabolic route in human,[6],heteroatom (likely the thiophene sulfur) oxidation
Cc1ccc(OC2CCN(c3ncnc4ccc(F)cc34)CC2)cn1 [17b],"predicted CLhep, rat",[3],50 mL/min/kg
same,"predicted CLhep, human",[4],12 mL/min/kg
COc1ccc(CNC(=O)c2sc3nc(C)cc(C)c3c2N)cc1 [VU0152100],antipsychotic-like activity in rats,rats,displayed antipsychotic-like activity
Cc1nnc2sc(C(=O)NCc3ccc(S(=O)(=O)C(F)(F)F)cc3)c(N)c2c1C [VU0467154],in vivo efficacy in rodent antipsychotic and cognition models,rodent,robust in vivo efficacy
Cc1sc2ncnc(N3CCC(C(=O)Nc4ccc(S(N)(=O)=O)cc4)CC3)c2c1C [compound 5],Emax,human M4,91 ± 4%
same,activity on human M1,M1 [7],inactive
same,activity on human M5,M5 [8],inactive
same,CNS penetration,[9],not CNS penetrant
CCCN(c1ccc(C)nc1)C1CCN(c2ncnc3sc(C)c(C)c23)CC1 [compound 19],potency at M1 relative to M4,M1 [1],similarly potent
same,potency at M2 relative to M4,M2,similarly potent
same,potency at M3 relative to M4,M3,similarly potent
same,potency at M5 relative to M4,M5 [2],similarly potent
same,CYP450 inhibition profile,CYP450,acceptable
CCCCN(c1ccc(C)nc1)C1CCN(c2ncnc3sc(C)c(C)c23)CC1 [compound 20],potency at M1 relative to M4,M1 [1],similarly potent
same,potency at M2 relative to M4,M2,similarly potent
same,potency at M3 relative to M4,M3,similarly potent
same,potency at M5 relative to M4,M5 [2],similarly potent
same,CYP450 inhibition profile,CYP450,acceptable
